Reference: ChEMBL document CHEMBL3272018, “Synthesis of aziridinylallylaminophosphine oxides and sulfides as potential adjuvant cancer chemotherapeutic agents” (J Med Chem, 1976)
Active and inactive are the calls of the source. No cut-off for these calls is given here.

How the values were obtained:
[1] = Toxicity in rat allografted with rat Walker 256 cells intramuscularly; format: organism-based
W256 [2] = assay: Antitumor activity against rat Walker 256 cells intramuscularly allografted in rat assessed as survival rate at 0.3 mg/kg, qd administered for 5 days; format: functional, organism-based; design: dose 0.3 mg/kg
In short: (§1)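 Rats bearing Walker 256 carcinoma as a solid tumor; lines 1-8 use a cytoxan-resistant Walker 256 subline. Dosed once daily for 5 days. Treated (T) and untreated control (C) groups are compared, and the response is given as T/C percentage, reflecting increase in survival time. Host weight change is the average weight change of the test group minus that of the controls, in grams.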

W256 [3] = assay: Antitumor activity against rat Walker 256 cells intramuscularly allografted in rat assessed as tumor growth at 0.3 mg/kg, qd administered for 5 days (reference value: 9.2 g); format: functional; details: route intramuscular
In short: (§2)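 Dosed once daily for 5 days. Response is tumor progression in treated (T) versus untreated control (C) animals, expressed as T/C percentage. Host weight change is reported as the average net weight change of the test group minus that of the controls, in grams.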

Rattus norvegicus [4] = assay: Toxicity in rat allografted with rat Walker 256 cells intramuscularly assessed as change in body weight at 0.3 mg/kg, qd administered for 5 days; format: organism-based; design: dose 0.3 mg/kg, route intramuscular; details: in vivo, im, 120 h
In short: (§3)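 Walker 256 carcinoma solid-tumour system in rats (parent line, or the line resistant to cytoxan). Dosing was one injection per day for 5 days. Toxicity was taken as the average net body-weight change of the treated group minus the average net weight change of the untreated tumour-bearing controls, in grams.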

Musca domestica [5] = assay: Toxicity in male house fly assessed as lowest dose required to cause complete sterility administered in food; format: organism-based; details: in vivo, po
Musca domestica [6] = assay: Toxicity in male house fly assessed as lowest dose required to cause complete sterility administered in sugar; format: organism-based; details: in vivo, po
W256 [7] = assay: Antitumor activity against rat Walker 256 cells intramuscularly allografted in rat assessed as tumor growth inhibition; format: functional; details: W256, im; in short: as §2
Rattus norvegicus [8] = assay: Toxicity in rat allografted with rat Walker 256 cells intramuscularly assessed as change in body weight at 3 mg/kg, qd administered for 5 days; format: organism-based; design: dose 3 mg/kg, route intramuscular; details: in vivo, im, 120 h; in short: as §3
W256 [9] = assay: Antitumor activity against rat Walker 256 cells intramuscularly allografted in rat assessed as tumor growth inhibition at 3 mg/kg, qd administered for 5 days relative to control; format: functional; details: W256, im, 120 h, route intramuscular, read-out: TGI
In short: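 Walker 256 carcinoma grown as a solid tumour in rats, with one injection daily for 5 days. Response is given as T/C %, the treated-group measure over the untreated-control tumour measure; a smaller value means more activity. Host toxicity is the mean net weight change of treated minus control animals, in grams.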

[10] = Therapeutic index, ratio of LD50 for rat allografted with rat Walker 256 cells to ED10 for antitumor activity against rat Walker 256 cells intramuscularly allografted in rat; format: cell-based; details: read-out: TI
In short: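 Therapeutic index is LD50/ED10 in the Walker 256 solid tumour system. ED10 is the dose giving a 10% tumour weight reduction, with values extrapolated from dose-response data.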

W256 [11] = assay: Antitumor activity against rat Walker 256 cells intramuscularly allografted in rat assessed as survival rate at 3 mg/kg, qd administered for 5 days; format: functional, organism-based; design: dose 3 mg/kg; in short: as §1
L1210 = assay: In vivo antitumor activity against mouse L1210 cells in prognostic scoring system assessed as survival rate at 2.5 mg/kg, qd administered for 15 days; format: functional, organism-based; design: dose 2.5 mg/kg
In short: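 L1210 leukaemia in mice, run as an ascites tumour system. Injections were once daily for 9 or 15 days, or as a single dose. Response is the increase in survival time, given as T/C %, treated over untreated controls; a larger value means more activity. Weight change is the treated-group mean minus the control-group mean, in grams.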

Rattus norvegicus [12] = assay: Toxicity in rat allografted with rat Walker 256 cells intramuscularly assessed as change in body weight at 0.4 mg/kg, qd administered for 5 days; format: organism-based; design: dose 0.4 mg/kg, route intramuscular; details: in vivo, im, 120 h; in short: as §3
W256 [13] = assay: Antitumor activity against rat Walker 256 cells intramuscularly allografted in rat assessed as survival rate at 0.4 mg/kg, qd administered for 5 days; format: functional, organism-based; design: dose 0.4 mg/kg; in short: as §1
W256 [14] = assay: Antitumor activity against rat Walker 256 cells intramuscularly allografted in rat assessed as tumor growth inhibition at 0.4 mg/kg, qd administered for 5 days relative to control; format: functional; details: W256, im, 120 h, route intramuscular, read-out: TGI; in short: as §2

C=CCN(CC=C)P(=S)(N1CC1)N1CC1
LD50 [1]: 2 mg/kg
Activity (W256 [2]): Active
Activity (W256 [3]): 9.5 g
Activity (Rattus norvegicus [4]): 0 g
Activity (Musca domestica [5]): 0.05%
Activity (Musca domestica [6]): 0.05%

C=CCN(CC=C)P(=S)(N1CC1C)N1CC1C (stereo not drawn)
LD50 [1]: 7 mg/kg
ED10 (W256 [7]): 0.7 mg/kg
Activity (Rattus norvegicus [8]): -7 g
inhibition in vivo at 3 mg/kg (W256 [9]): 14%
selectivity ratio [10]: 10
Activity (W256 [11]): Active
Activity (Musca domestica [5]): 1%
Activity (Musca domestica [6]): 1%

C=CCN(CC=C)P(=S)(N1CC1)N1CC1C (stereo not drawn)
LD50 [1]: 4 mg/kg
ED10 (W256 [7]): 0.4 mg/kg
Activity (L1210): Active
Activity (Rattus norvegicus [12]): -4 g
selectivity ratio [10]: 10
Activity (Musca domestica [5]): 0.25%
Activity (W256 [13]): Active
inhibition in vivo at 0.4 mg/kg (W256 [14]): 77%
Activity (Musca domestica [6]): 0.5%
